Only some compounds are listed: those with a hit (about 5.5% of all), similar ones and a draw of the others.
STAT1 act = activators of IFN-gamma induced STAT1 signaling; activation (% of control), % at 5.5 µM; NIH 3T3 STAT1-luciferase reporter, luminescence; 100% = IFN-gamma alone, no compound; 200,000 compounds, 2.6% hits; AID 932;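 active = activation above the screen-wide mean activation plus 3 SD, cut at about 130% in these data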;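 note: raw ratio to IFN-gamma control signal so 100% means no change and 0% no light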
STAT3 blocker = inhibitors of IL-6 induced STAT3 signaling; U3A cells, IL-6 STAT3-luciferase reporter, luminescence; host cell line lacks STAT1; inhibition, % at 5.5 µM; 190,000 compounds, 0.89% hits; AID 862;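 active = inhibition above the mean inhibition across all screened compounds plus 3 SD, cut at about 44% in these data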;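 note: 0% = DMSO only wells and 100% = 100 µM nifuroxazide control wells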
KCC2 mod = modulates chloride dependent transport by human KCC2 | AID 1456 | KCC2 cells, thallium flux FluoZin-2 fluorescence | B-score of Tl+ flux slope (higher = more flux/activation; lower = inhibition) at 10 µM | 190,000 compounds, 2.2% hits;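 active = thallium flux slope and its plate-corrected score both differing from the plate sample mean at a set confidence after two filtering rounds, in either direction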;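 note: slope of fluorescence scaled to starting intensity during 10 to 20 s after thallium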
Target sequence (Q9H2X9 whole entry, looked up): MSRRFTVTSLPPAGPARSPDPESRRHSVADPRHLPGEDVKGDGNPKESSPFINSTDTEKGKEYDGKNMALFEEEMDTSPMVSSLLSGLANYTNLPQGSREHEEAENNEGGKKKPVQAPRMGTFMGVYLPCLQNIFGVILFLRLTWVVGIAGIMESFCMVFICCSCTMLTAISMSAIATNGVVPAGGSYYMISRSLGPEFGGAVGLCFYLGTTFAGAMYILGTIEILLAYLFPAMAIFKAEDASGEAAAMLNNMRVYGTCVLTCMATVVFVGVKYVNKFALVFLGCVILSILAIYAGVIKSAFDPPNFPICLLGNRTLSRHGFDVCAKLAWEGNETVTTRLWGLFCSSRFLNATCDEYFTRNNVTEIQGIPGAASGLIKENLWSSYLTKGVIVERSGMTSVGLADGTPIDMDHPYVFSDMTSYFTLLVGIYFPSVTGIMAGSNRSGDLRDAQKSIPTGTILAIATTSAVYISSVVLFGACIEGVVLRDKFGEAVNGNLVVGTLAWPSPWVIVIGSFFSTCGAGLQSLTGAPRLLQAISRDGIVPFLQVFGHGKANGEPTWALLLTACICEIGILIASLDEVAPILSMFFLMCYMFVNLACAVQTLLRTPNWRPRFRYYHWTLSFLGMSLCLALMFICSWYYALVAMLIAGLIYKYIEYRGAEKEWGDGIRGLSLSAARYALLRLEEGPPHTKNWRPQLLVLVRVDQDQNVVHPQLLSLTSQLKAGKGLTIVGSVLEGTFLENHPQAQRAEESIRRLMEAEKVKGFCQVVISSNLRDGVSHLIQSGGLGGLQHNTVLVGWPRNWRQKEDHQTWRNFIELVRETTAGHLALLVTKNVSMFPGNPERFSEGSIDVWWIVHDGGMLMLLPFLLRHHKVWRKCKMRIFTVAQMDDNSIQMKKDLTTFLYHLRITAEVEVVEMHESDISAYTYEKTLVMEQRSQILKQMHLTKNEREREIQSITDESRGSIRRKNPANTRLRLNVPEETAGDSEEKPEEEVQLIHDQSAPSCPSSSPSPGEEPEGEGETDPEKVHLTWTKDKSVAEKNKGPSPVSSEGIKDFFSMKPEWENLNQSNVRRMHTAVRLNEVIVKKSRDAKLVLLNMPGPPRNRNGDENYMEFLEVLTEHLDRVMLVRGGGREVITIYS
HSV augment = HSV replication enhancement; HSV replication augmentation in cells, fold increase; maximum fold increase; 220,000 compounds, 0.005% hits; in the data active = maximum fold increase above about 1.5; tested in PC3 cells
STAT3 activator = activators of IL-6 induced STAT3 signaling; U3A cells, IL-6 STAT3-luciferase reporter, luminescence; 100% = signal with IL-6 EC80 alone; 190,000 compounds, 0.91% hits; AID 871; activation (% of control), % at 5.6 µM;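 active = activation above the screen-wide mean of compound activation plus 3 SD, cut at about 130% in these data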;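 note: 0% = background luminescence of wells with medium and substrate only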
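Detection: reporter luminescence signal / Assay system: STAT1-lacking human U3A cells, STAT3 luciferase reporter / Incubation: compound pre-incubation 1 h before IL-6, then 6 h stimulation at 37 °C / Control set: IL-6-only high control / Read-out: % activation relative to IL-6 control / Probe or stimulus: Interleukin-6, 33 ng/mL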
STAT1 blocker = reduces IFN-gamma driven STAT1 reporter signal; inhibition, % at 5.5 µM; NIH 3T3 STAT1-luciferase reporter, luminescence; AID 920; 200,000 compounds, 0.35% hits;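 active = inhibition above a set limit, the mean inhibition across all tested compounds plus 3 SD, cut at about 34% in these data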;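 note: 0% = IFN-gamma with DMSO and 100% = IFN-gamma with 300 µM nifuroxazide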
Starred values were filed as active, the others as inactive; i = inactive; / = no result shown.

SMILES | STAT1 act | STAT3 blocker | KCC2 mod | HSV augment | STAT3 activator | STAT1 blocker
COc1cccc(OCCSc2nnc3sc4ccccc4n23)c1 | 103 | 14 | -0.95 | i | 88 | -3
O=C(COC(=O)C12CC3CC(CC(Br)(C3)C1)C2)N1CCOCC1 | 101 | 6 | -0.058 | i | 98 | -3
Clc1ccc(COn2nnc3ccccc32)c(Cl)c1 | 146* | 20 | 0.87 | i | 85 | -49
CCCn1c(N)c(C(=S)NC(=O)C2CC2)c(=O)n(C)c1=O | 96 | 3 | 14* | i | 97 | 4
O=[N+]([O-])c1cc(Cl)ccc1N1CCCC1 | 97 | 4 | -1 | i | 100 | 2
Cc1ccc(-c2csc(NC(=O)CSC3=NCCS3)n2)cc1 | 101 | 4 | -2.6 | i | 99 | -14
Cc1cccc(/C(N)=N/OC(=O)c2ccc(Br)o2)c1 | 132* | -24 | -1.1 | i | 117 | -32
O=C(Nc1ccc(C(=O)N2CCOCC2)cc1)c1cccs1 | 97 | 6 | -0.38 | i | 97 | 3
O=C(NCCCN1CCCC1=O)c1ccc2c(=O)n(-c3ccccc3F)c(=S)[nH]c2c1 | 101 | 14 | / | i | 91 | -2
O=C(c1cc(-c2ccc(Cl)cc2)on1)N1CCOCC1 | 144* | 43 | 1.3 | i | 66 | -48
O=C1/C(=C\c2ccc3ccccc3c2)CCCc2ccccc21 | 121 | 6 | -0.75 | i | 94 | -23
CCCCN1CCc2c([nH]c3ccccc23)C1=O | 137* | 4 | -0.61 | i | 102 | -39
Cc1ccccc1C(=O)O/N=C(\N)c1cccc([N+](=O)[O-])c1 | 139* | -21 | -0.89 | i | 128 | -43
CCOc1ccc2nc(SCc3ccccc3C#N)sc2c1 | 134* | 6 | / | i | 104 | -38
CC(C)CNC(=S)NC(=O)c1ccccc1Cl | 112 | -2 | 50* | i | 104 | -14
CC(C)Cn1c(/C=C/c2ccccc2)nc2ccccc21 | 136* | 4 | -0.47 | i | 98 | -40
Cc1cccc(S(=O)(=O)Nc2cccc3c2C(=O)c2ccccc2-3)c1 | 90 | 15 | / | 4.1* | 90 | 11
CC(=O)Nc1ccc(-c2cc(-c3ccccc3)nc(-c3ccccc3)n2)cc1 | 93 | -5 | 0.13 | i | 103 | 8
COc1cc(CC(=O)N/N=C/c2ccc([N+](=O)[O-])cc2)c([N+](=O)[O-])cc1OC | 100 | -5 | -0.1 | i | 104 | 0
C=CCN1C(=O)C(Cc2ccccc2)SC1=Nc1ccc(C(=O)O)cc1 (stereo unspecified) | 99 | -7 | 0.62 | i | 104 | 1
O=C(Nc1nc(=O)c2ccccc2s1)c1ccc(Cl)cc1 | 121 | 8 | / | i | 101 | -20
Cc1ccc2nc(C)cc(C(=O)OCC(=O)Nc3c(C)n(C)n(-c4ccccc4)c3=O)c2c1 | 102 | -7 | 0.77 | i | 107 | -4
N/C(=N\OC(=O)c1ccc(Cl)cc1Cl)c1cccnc1 | 129* | 19 | 0.56 | i | 87 | -33
O=C(c1ccccc1)c1cnc(Nc2ccc(Cl)c(Cl)c2)s1 | 107 | 20 | 2 | i | 86 | -8
Cc1ccc2[nH]c3c(c2c1)CN(C(=O)CN1CCCc2ccccc21)CC3 | 99 | -35 | 0.61 | i | 133* | -1
SMILES | STAT1 act | STAT3 blocker | KCC2 mod | HSV augment | STAT3 activator | STAT1 blocker
O=c1c(C(c2ccccc2)c2c(O)sc3ccccc3c2=O)c(O)sc2ccccc12 | 103 | 0 | 21* | / | 101 | -3
CCCCC(=O)Nc1ccccc1C(=O)OCC(=O)c1ccc2c(c1)OCCO2 | 132* | 3 | -0.29 | i | 94 | -36
Cc1ccc(CN=c2c([N+](=O)[O-])nn(-c3ccc4c(c3)OCCO4)n2O)cc1 | 135* | 1 | -1.9 | i | 98 | -40
Fc1ccc2nc3[nH]c4ccccc4c3nc2c1 | 214* | -34 | -2.3 | i | 135* | -125
CCc1ccc(NC(=O)c2cnn3ccccc23)cc1 | 30 | 98* | -2.1 | i | 22 | 78*
O=C(NNC1CC(=O)N(c2ccc3c(c2)OCCO3)C1=O)c1ccccc1 (stereo unspecified) | 98 | 14 | / | i | 97 | 3
Oc1ccccc1-c1cc(-c2ccco2)[nH]n1 | 102 | -30 | / | i | 132 | -3
Cn1c(=O)c(C(=O)NC2CCCCCCC2)c(O)c2ccccc21 | 95 | 19 | -0.51 | i | 89 | 6
COc1ccc(Oc2c(C=O)c3ccccc3n2C)cc1 | 93 | -3 | -0.55 | i | 107 | 8
Cc1cccc(NS(=O)(=O)c2cccs2)n1 | 93 | 4 | -0.13 | i | 100 | 7
COCCNC(=O)c1cc2sc3ccccc3c2s1 | 137* | 18 | -1.9 | i | 87 | -41
CCN(CC)CC(=O)Nc1ccc(C)cc1Br | 104 | -11 | 0.33 | i | 111 | -4
S=c1[nH]c2cc(Cl)ccc2s1 | 97 | -3 | 24* | i | 106 | 3
O=C(CSc1nc2ccccc2c(=O)[nH]1)c1ccc(O)c(O)c1 | 97 | 8 | -0.26 | i | 99 | 4
Cc1ccnc(NC(=O)/C=C/c2ccccc2[N+](=O)[O-])c1 | 100 | 38 | -0.18 | i | 71 | -1
Cc1ccccc1OCC(=O)Nc1nnc(-c2ccco2)s1 | / | / | 0.26 | i | / | /
O=C(/C=C/c1ccco1)Nc1ccc(-c2nc3ccccc3[nH]2)cc1 | 104 | 30 | -0.75 | i | 74 | -4
COc1ccc(C(=O)CC(=O)C(=O)NCCc2cccc(C)c2)cc1 | 103 | -3 | 8.3* | i | 100 | -3
CCOC(=O)CSc1nc2cc3c(cc2cc1C)OCO3 | 101 | 15 | -1.1 | i | 89 | -3
Oc1[nH]c2ccccc2c1N=NC(=S)NCC1CCCO1 (stereo unspecified) | 96 | 19 | 4.2* | i | 83 | 5
Cc1ccc(C)c(NS(=O)(=O)c2ccc3c(c2)Cc2cc(S(=O)(=O)Nc4cc(C)ccc4C)ccc2-3)c1 | 97 | -9 | 1.3 | i | 106 | 3
CCCCn1c(O)c(N=Nc2ccccn2)c2ccccc21 | 96 | -2 | 11* | i | 101 | 4
CCOC(=S)NC(=O)c1sc2ccccc2c1Cl | 94 | 11 | 74* | i | 91 | 7
CN(CC(=O)NCCN1CCN(Cc2ccccc2)CC1)S(=O)(=O)c1cccc2nsnc12 | 99 | 6 | / | i | 97 | 1
O=C1OC(Nc2cc(Br)cc3cccnc23)c2ccccc21 (stereo unspecified) | 95 | -39 | -0.12 | i | 133* | 5
Cc1occc1C(=O)N=Nc1c(O)n(C)c2ccccc12 | 149* | -25 | 2.2 | i | 121 | -55
Cc1cccc(CSc2cn(CC(=O)N3CCOCC3)c3ccccc23)c1 | 129* | -22 | 0.027 | i | 114 | -32
O=C1NC2(CCCCC2)C(=O)N1/N=C/c1ccccc1Br | 131* | 1 | 0.045 | / | 107 | -32
